# Experimental data: ChEMBL document CHEMBL3739417, “Synthesis and biological evaluation of novel 4,5-disubstituted 2H-1,2,3-triazoles as cis-constrained analogues of combretastatin A-4” (2015)
# What was measured:
# Assay type in all cases: functional
# NCI-H23 = assay: Growth inhibition of human NCI-H23 cells after 48 hrs by sulforhodamine B assay; conditions: NCI-H23, 48 h
# Outline: (§1)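 NCI-60 panel screen by SRB assay (Rubinstein method). Percentage growth taken from optical density of SRB colour, read before and 48 hrs after exposure to compound or vehicle control. All analogues first screened at 10^-5 M. Analogues giving 60% growth inhibition at that level in at least eight lines then went to a five-concentration dose-response study.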
# MDA-MB-231 = assay: Growth inhibition of human MDA-MB-231 cells after 48 hrs by sulforhodamine B assay; conditions: MDA-MB-231, 48 h; outline: as §1
# [1] = Growth inhibition of human PC3 cells after 48 hrs by sulforhodamine B assay; conditions: PC-3, 48 h; outline: as §1
# [2] = Growth inhibition of human NCI-ADR-RES cells after 48 hrs by sulforhodamine B assay; outline: as §1
# MCF7 = assay: Growth inhibition of human MCF7 cells after 48 hrs by sulforhodamine B assay; conditions: MCF7, 48 h; outline: as §1
# [3] = Growth inhibition of human SF268 cells after 48 hrs by sulforhodamine B assay; conditions: SF-268, 48 h; outline: as §1
# [4] = Growth inhibition of human SNB75 cells after 48 hrs by sulforhodamine B assay; conditions: SNB-75, 48 h; outline: as §1
# [5] = Growth inhibition of human HOP92 cells after 48 hrs by sulforhodamine B assay; conditions: HOP-92, 48 h; outline: as §1
# [6] = Growth inhibition of human LOXIMVI cells after 48 hrs by sulforhodamine B assay; conditions: LOX IMVI; outline: as §1
# [7] = Growth inhibition of human HOP62 cells after 48 hrs by sulforhodamine B assay; conditions: HOP-62, 48 h; outline: as §1
# [8] = Growth inhibition of human HCT116 cells after 48 hrs by sulforhodamine B assay; conditions: HCT-116, 48 h; outline: as §1
# [9] = Growth inhibition of human OVCAR3 cells after 48 hrs by sulforhodamine B assay; conditions: OVCAR-3, 48 h
# Outline: (§2)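 NCI-60 sulforhodamine B screen. Compounds were first tested at a single dose of 10⁻⁵ M; hits, defined as ≥60% growth inhibition in at least eight lines, went on to a five-concentration dose–response. SRB optical density was read before and 48 h after exposure to compound or vehicle. Percentage growth was calculated from OD.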
# [10] = Growth inhibition of human HCT15 cells after 48 hrs by sulforhodamine B assay; conditions: HCT-15, 48 h; outline: as §1
# U-251 = assay: Growth inhibition of human U251 cells after 48 hrs by sulforhodamine B assay; conditions: U-251, 48 h; outline: as §1
# [11] = Growth inhibition of human IGROV1 cells after 48 hrs by sulforhodamine B assay; conditions: IGROV-1, 48 h; outline: as §1
# A498 = assay: Growth inhibition of human A498 cells after 48 hrs by sulforhodamine B assay; conditions: A498, 48 h; outline: as §2
# HT-29 = assay: Growth inhibition of human HT-29 cells after 48 hrs by sulforhodamine B assay; conditions: HT-29, 48 h; outline: as §1
# [12] = Growth inhibition of human RPMI8226 cells after 48 hrs by sulforhodamine B assay; conditions: RPMI-8226, 48 h; outline: as §1
# ACHN = assay: Growth inhibition of human ACHN cells after 48 hrs by sulforhodamine B assay; outline: as §1
# KM12 = assay: Growth inhibition of human KM12 cells after 48 hrs by sulforhodamine B assay; conditions: KM12, 48 h; outline: as §1
# [13] = Growth inhibition of human HCC2998 cells after 48 hrs by sulforhodamine B assay; conditions: HCC 2998, 48 h; outline: as §1
# SK-MEL-2 = assay: Growth inhibition of human SK-MEL-2 cells after 48 hrs by sulforhodamine B assay; conditions: SK-MEL-2, 48 h; outline: as §1
# [14] = Growth inhibition of human HL-60(TB) cells after 48 hrs by sulforhodamine B assay; conditions: HL-60, 48 h; outline: as §1
# [15] = Growth inhibition of human SW620 cells after 48 hrs by sulforhodamine B assay; conditions: SW-620, 48 h; outline: as §1
# A549 = assay: Growth inhibition of human A549/ATCC cells after 48 hrs by sulforhodamine B assay; conditions: A549, 48 h; outline: as §1
# [16] = Growth inhibition of human SF295 cells after 48 hrs by sulforhodamine B assay; conditions: SF-295, 48 h; outline: as §1
# K562 = assay: Growth inhibition of human K562 cells after 48 hrs by sulforhodamine B assay; conditions: K562, 48 h; outline: as §1
# SR = assay: Growth inhibition of human SR cells after 48 hrs by sulforhodamine B assay; outline: as §1
# CAKI-1 = assay: Growth inhibition of human CAKI-1 cells after 48 hrs by sulforhodamine B assay; conditions: CAKI-1, 48 h; outline: as §1
# [17] = Growth inhibition of human COLO205 cells after 48 hrs by sulforhodamine B assay; conditions: COLO 205, 48 h; outline: as §1
# [18] = Growth inhibition of human UO31 cells after 48 hrs by sulforhodamine B assay; conditions: UO-31, 48 h; outline: as §1
# MDA-MB-435 = assay: Growth inhibition of human MDA-MB-435 cells after 48 hrs by sulforhodamine B assay; conditions: MDA-MB-435, 48 h; outline: as §2
# [19] = Growth inhibition of human MOLT4 cells after 48 hrs by sulforhodamine B assay; conditions: MOLT-4, 48 h; outline: as §1
# 786-0 = assay: Growth inhibition of human 786-0 cells after 48 hrs by sulforhodamine B assay; conditions: 786-0, 48 h; outline: as §1
# NCI-H460 = assay: Growth inhibition of human NCI-H460 cells after 48 hrs by sulforhodamine B assay; conditions: NCI-H460, 48 h; outline: as §1
# MDA-MB-468 = assay: Growth inhibition of human MDA-MB-468 cells after 48 hrs by sulforhodamine B assay; conditions: MDA-MB-468, 48 h; outline: as §1
# CCRF-CEM = assay: Growth inhibition of human CCRF-CEM cells after 48 hrs by sulforhodamine B assay; outline: as §1
# [20] = read-out: LD50 (the source's name)
smiles,measurement,setting,value
Clc1ccc(-c2n[nH]nc2-c2ccccn2)c(Cl)c1,GI50,NCI-H23,9.13 µM
same,LC50 (concentration giving 50% cell kill),NCI-H23; read-out: LD50,> 100 µM
same,GI50,MDA-MB-231,5.89 µM
same,CC50,MDA-MB-231; [20],> 100 µM
same,GI50,[1],4.5 µM
same,CC50,[1]; [20],> 100 µM
same,GI50,[2],3.92 µM
same,CC50,[2]; [20],> 100 µM
same,GI50,MCF7,2.58 µM
same,CC50,MCF7; [20],> 100 µM
same,GI50,[3],7.36 µM
same,CC50,[3]; [20],> 100 µM
same,GI50,[4],1.58 µM
same,CC50,[4]; [20],> 100 µM
same,GI50,[5],3.28 µM
same,CC50,[5]; [20],> 100 µM
same,GI50,[6],4.83 µM
same,CC50,[6]; [20],> 100 µM
same,GI50,[7],5.32 µM
same,LC50 (concentration killing 50% of cells),[7]; read-out: LD50,> 100 µM
same,GI50,[8],2.89 µM
same,CC50,[8]; [20],> 100 µM
same,GI50,[9],3.38 µM
same,LC50 (concentration giving 50% net cell kill),[9]; read-out: LD50,> 100 µM
same,GI50,[10],2.93 µM
same,CC50,[10]; [20],> 100 µM
same,GI50,U-251,5.35 µM
same,CC50,U-251; [20],> 100 µM
same,GI50,[11],5.94 µM
same,CC50,[11]; [20],> 100 µM
same,GI50,A498,3.18 µM
same,LC50 (50% net cell kill),A498; read-out: LD50,> 100 µM
same,GI50,HT-29,4.56 µM
same,LC50 (concentration killing 50% of cells),HT-29; read-out: LD50,> 100 µM
same,GI50,[12],10.7 µM
same,CC50,[12]; [20],> 100 µM
same,GI50,ACHN,1.75 µM
same,CC50,ACHN; [20],> 100 µM
same,GI50,KM12,6.87 µM
same,LC50 (concentration killing 50% of cells),KM12; read-out: LD50,> 100 µM
same,GI50,[13],9.16 µM
same,CC50,[13]; [20],> 100 µM
same,GI50,SK-MEL-2,6.52 µM
same,CC50,SK-MEL-2; [20],> 100 µM
same,GI50,[14],5.75 µM
same,CC50,[14]; [20],> 100 µM
same,GI50,[15],4.4 µM
same,LD50 (concentration killing 50% of cells),[15],> 100 µM
same,GI50,A549,4.85 µM
same,CC50,A549; [20],> 100 µM
same,GI50,[16],3.01 µM
same,CC50,[16]; [20],> 100 µM
same,GI50,K562,5.5 µM
same,CC50,K562; [20],> 100 µM
same,GI50,SR,5.43 µM
same,LC50 (concentration giving 50% net cell kill),SR; read-out: LD50,> 100 µM
same,GI50,CAKI-1,8.42 µM
same,CC50,CAKI-1; [20],> 100 µM
same,GI50,[17],2.89 µM
same,CC50,[17]; [20],> 100 µM
same,GI50,[18],6.84 µM
same,LC50 (concentration killing 50% of cells),[18]; read-out: LD50,> 100 µM
same,GI50,MDA-MB-435,2.2 µM
same,LC50 (concentration killing 50% of cells),MDA-MB-435; read-out: LD50,> 100 µM
same,GI50,[19],4.23 µM
same,CC50,[19]; [20],> 100 µM
same,GI50,786-0,2.75 µM
same,LC50 (concentration killing 50% of cells),786-0; read-out: LD50,> 100 µM
same,GI50,NCI-H460,3.67 µM
same,CC50,NCI-H460; [20],> 100 µM
same,GI50,MDA-MB-468,3.2 µM
same,CC50,MDA-MB-468; [20],> 100 µM
same,GI50,CCRF-CEM,3.38 µM
same,LC50 (concentration killing 50% of cells),CCRF-CEM; read-out: LD50,> 100 µM
